This is an account of results in ChEMBL document CHEMBL3576799, “Aranciamycins I and J, Antimycobacterial Anthracyclines from an Australian Marine-Derived Streptomyces sp” (J Nat Prod, 2015).

Converted amounts (≈) assume the structure as drawn.

One assay deals with Bacillus spizizenii. Kind of assay: Antibacterial activity against Bacillus subtilis ATCC 6633 after 24 hrs by spectrophotometric analysis. Type of assay: functional, organism-based. As to conditions: ATCC 6633, 24 h.
The next assay relates to Candida albicans. Kind of assay: Antifungal activity against Candida albicans ATCC 90028 after 48 hrs by spectrophotometric analysis. The assay is classed as functional, organism-based. As to conditions: ATCC 90028, 48 h.
In a further assay the test system is SW-620. As to the kind of experiment: Cytotoxicity against human SW620 cells assessed as growth inhibition after 48 hrs by MTT assay. The settings on record: SW-620, 48 h. Type of assay: functional, cell-based. In outline:
(§1)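 Modified MTT assay on adherent human cancer lines: SW620 (epithelial-like colorectal carcinoma), NCI-H460 (epithelial-like lung carcinoma), KB-3-1 (epithelial-like cervix carcinoma) and HepG2 (hepatocellular carcinoma). Output given as IC50.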
Background: Tetrazolium assays rely on reduction of a dye to a coloured formazan, in cell work by metabolically active cells.

Another assay relates to HepG2. As to the kind of experiment: Cytotoxicity against human HepG2 cells assessed as growth inhibition after 48 hrs by MTT assay. Type of assay: functional, cell-based. As to conditions: HepG2, 48 h. In a few lines: as §1
Assay [1] deals with Staphylococcus aureus. As to the kind of experiment: Antibacterial activity against Staphylococcus aureus ATCC 25923 after 24 hrs by spectrophotometric analysis. The assay is classed as functional, organism-based. As to conditions: ATCC 25923, 24 h.
The nature of assay [2]: Cytotoxicity against human KB-3-1 cells assessed as growth inhibition after 48 hrs by MTT assay. Type of assay: functional, cell-based. The settings on record: KB 3-1, 48 h. In outline:
as §1

The next assay has as its system Bacillus subtilis. Kind of assay: Antibacterial activity against Bacillus subtilis ATCC 6051 after 24 hrs by spectrophotometric analysis. As to conditions: ATCC 6051, 24 h. The assay is classed as functional, organism-based.
The next assay relates to Pseudomonas aeruginosa. As to the kind of experiment: Antibacterial activity against Pseudomonas aeruginosa ATCC 10145 after 24 hrs by spectrophotometric analysis. The assay is classed as functional, organism-based. The settings on record: ATCC 10145, 24 h.
Another assay deals with Escherichia coli. Kind of assay: Antibacterial activity against Escherichia coli ATCC 11775 after 24 hrs by spectrophotometric analysis. The assay is classed as functional, organism-based. The settings on record: DSM 30083 = JCM 1649 = ATCC 11775, 24 h.
Assay [3] deals with Staphylococcus aureus. As to the kind of experiment: Antibacterial activity against Staphylococcus aureus ATCC 9144 after 24 hrs by spectrophotometric analysis. Type of assay: functional, organism-based. As to conditions: ATCC 9144, 24 h.
In another assay the test system is NCI-H460. Kind of assay: Cytotoxicity against human NCI-H460 cells assessed as growth inhibition after 48 hrs by MTT assay. Type of assay: functional, cell-based. The settings on record: NCI-H460, 48 h. In outline:
as §1

As a reminder, the IC50 is the concentration at which inhibition is half-maximal. A word on the MIC: it is the lowest concentration that inhibits growth of the organism. A low value points to a more susceptible organism. On to `C[C@@H]1O[C@@H](O[C@H]2C[C@](C)(O)Cc3cc4c(c(O)c32)C(=O)c2c(O)cccc2C4=O)[C@H](O)[C@H](O)[C@H]1O`, for which the IC50 in the assay with Bacillus spizizenii was 3 µM; in the assay with Candida albicans, above 30 µM; with SW-620, 7.5 µM; in the assay with HepG2 it was 12 µM; in the assay with Staphylococcus aureus [1], above 30 µM; in [2], above 30 µM. The concentration for half-maximal inhibition (IC50) in the assay with Bacillus subtilis was 1.1 µM; in the assay with Pseudomonas aeruginosa, above 30 µM; in the assay on Escherichia coli, above 30 µM; with Staphylococcus aureus [3], above 30 µM; in the assay on NCI-H460 it was 9 µM. In addition, the MIC with Bacillus spizizenii is 7.5 µM (≈ 3.65 µg/mL); in the assay with Candida albicans, above 30 µM; with Staphylococcus aureus [1], above 30 µM; against Bacillus subtilis, 3.7 µM (≈ 1.8 µg/mL); in the assay with Pseudomonas aeruginosa, above 30 µM; against Escherichia coli, above 30 µM. In addition, in the assay with Staphylococcus aureus [3], the MIC was above 30 µM.

In the case of `CO[C@H]1[C@H](O[C@H]2C[C@](C)(O)C(=O)c3cc4c(c(O)c32)C(=O)c2c(O)cccc2C4=O)O[C@@H](C)[C@H](O)[C@H]1O`, the IC50 in the assay with Bacillus spizizenii was 2.8 µM; in the assay with Candida albicans, above 30 µM; with SW-620 it was 10 µM; in the assay with HepG2 it was 12 µM; in the assay with Staphylococcus aureus [1], above 30 µM; in assay [2], above 30 µM. Moreover, the IC50 was 2.4 µM in the assay on Bacillus subtilis; above 30 µM in the assay with Pseudomonas aeruginosa; above 30 µM with Escherichia coli; above 30 µM in the assay on Staphylococcus aureus [3]; above 30 µM with NCI-H460. Besides, the minimum inhibitory concentration (MIC) against Bacillus spizizenii is 7.5 µM (≈ 3.86 µg/mL); against Candida albicans, above 30 µM; against Staphylococcus aureus [1], above 30 µM; against Bacillus subtilis it was 7.2 µM (≈ 3.7 µg/mL); with Pseudomonas aeruginosa it was above 30 µM; against Escherichia coli, above 30 µM. The compound further yielded an MIC in the assay on Staphylococcus aureus [3] above 30 µM.

As to `CO[C@H]1[C@H](O[C@H]2C[C@](C)(O)Cc3cc4c(c(O)c32)C(=O)c2c(O)cccc2C4=O)O[C@@H](C)[C@H](O)[C@H]1O`, the IC50 in the assay with Bacillus spizizenii is 2.4 µM; in the assay on Candida albicans, above 30 µM; with SW-620, above 30 µM; with HepG2, above 30 µM; in the assay on Staphylococcus aureus [1] it was above 30 µM; in assay [2], above 30 µM. The IC50 is 2.8 µM with Bacillus subtilis; above 30 µM with Pseudomonas aeruginosa; above 30 µM with Escherichia coli; above 30 µM with Staphylococcus aureus [3]; above 30 µM in the assay with NCI-H460. In addition, the MIC against Bacillus spizizenii was 7.5 µM (≈ 3.75 µg/mL); against Candida albicans it was above 30 µM; against Staphylococcus aureus [1], above 30 µM; with Bacillus subtilis it was 7.5 µM (≈ 3.75 µg/mL); against Pseudomonas aeruginosa, above 30 µM; with Escherichia coli, above 30 µM. The same compound returned an MIC in the assay with Staphylococcus aureus [3] above 30 µM.

With `CO[C@H]1[C@H](O[C@@H]2c3c(cc4c(c3O)C(=O)c3c(O)cccc3C4=O)C(=O)[C@@](C)(O)[C@H]2OC)O[C@@H](C)[C@H](O)[C@H]1O` [ARANCIAMYCIN], the IC50 in the assay on Bacillus spizizenii is 5.8 µM; in the assay on Candida albicans it was above 30 µM; in the assay with SW-620, above 30 µM; in the assay on HepG2, 18 µM; with Staphylococcus aureus [1], above 30 µM; in [2], above 30 µM. Moreover, the IC50 in the assay with Bacillus subtilis is 6 µM; in the assay on Pseudomonas aeruginosa it was above 30 µM; in the assay on Escherichia coli, above 30 µM; with Staphylococcus aureus [3] it was above 30 µM; in the assay with NCI-H460, above 30 µM. The MIC in the assay with Bacillus spizizenii was 15 µM (≈ 8.17 µg/mL); with Candida albicans, above 30 µM; with Staphylococcus aureus [1], above 30 µM; with Bacillus subtilis, 15 µM (≈ 8.17 µg/mL); in the assay with Pseudomonas aeruginosa it was above 30 µM; in the assay with Escherichia coli, above 30 µM. For the same compound, the MIC against Staphylococcus aureus [3] is above 30 µM.
